ChEMBL document CHEMBL4118033, “Total Synthesis, Configuration Assignment, and Cytotoxic Activity Evaluation of Protulactone A” (J Nat Prod, 2017)
Active and inactive are the calls of the source.

Legend:
Type in all cases: functional, cell-based
[1] = tested on: CCRF-CEM; experiment: Antiproliferative activity against human CCRF-CEM cells at 10 uM incubated for 48 hrs by sulforhodamine B assay
Summary of the method: (§1)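 Run by the NCI Developmental Therapeutics Program (Division of Cancer Treatment and Diagnosis) as part of the NCI60 human tumour cell line panel screen. Each compound was tested at a single dose of 10 μM. Results are reported as one-dose mean graphs.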

[2] = tested on: HL-60(TB); experiment: Antiproliferative activity against human HL-60(TB) cells at 10 uM incubated for 48 hrs by sulforhodamine B assay
Summary of the method: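 Tested within the NCI60 cancer cell line panel screen run by the Developmental Therapeutics Program (Division of Cancer Treatment and Diagnosis, National Cancer Institute). Each stereoisomer was given at a single dose of 10 μM. Results are reported as one-dose mean graphs.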

[3] = tested on: K562; experiment: Antiproliferative activity against human K562 cells at 10 uM incubated for 48 hrs by sulforhodamine B assay; summary of the method: as §1
[4] = tested on: MOLT-4; experiment: Antiproliferative activity against human MOLT4 cells at 10 uM incubated for 48 hrs by sulforhodamine B assay; summary of the method: as §1
[5] = tested on: RPMI-8226; experiment: Antiproliferative activity against human RPMI8226 cells at 10 uM incubated for 48 hrs by sulforhodamine B assay; summary of the method: as §1
[6] = tested on: SR; experiment: Antiproliferative activity against human SR cells at 10 uM incubated for 48 hrs by sulforhodamine B assay
Summary of the method: (§2)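 Run by the NCI Developmental Therapeutics Program (Division of Cancer Treatment and Diagnosis) as part of the NCI60 human tumour cell line panel. Each compound was tested in vitro at a single dose of 10 μM, and the data are reported as one-dose mean graphs across the panel.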

[7] = tested on: A549; experiment: Antiproliferative activity against human A549/ATCC cells at 10 uM incubated for 48 hrs by sulforhodamine B assay; summary of the method: as §1
[8] = tested on: HOP-92; experiment: Antiproliferative activity against human HOP92 cells at 10 uM incubated for 48 hrs by sulforhodamine B assay; summary of the method: as §1
[9] = tested on: NCI-H226; experiment: Antiproliferative activity against human NCI-H226 cells at 10 uM incubated for 48 hrs by sulforhodamine B assay; summary of the method: as §1
[10] = tested on: NCI-H322M; experiment: Antiproliferative activity against human NCI-H322M cells at 10 uM incubated for 48 hrs by sulforhodamine B assay; summary of the method: as §1
[11] = tested on: NCI-H460; experiment: Antiproliferative activity against human NCI-H460 cells at 10 uM incubated for 48 hrs by sulforhodamine B assay; summary of the method: as §1
[12] = tested on: NCI-H522; experiment: Antiproliferative activity against human NCI-H522 cells at 10 uM incubated for 48 hrs by sulforhodamine B assay; summary of the method: as §1
[13] = tested on: COLO 205; experiment: Antiproliferative activity against human COLO205 cells at 10 uM incubated for 48 hrs by sulforhodamine B assay; summary of the method: as §1
[14] = tested on: HCC 2998; experiment: Antiproliferative activity against human HCC2998 cells at 10 uM incubated for 48 hrs by sulforhodamine B assay; summary of the method: as §1
[15] = tested on: HCT-15; experiment: Antiproliferative activity against human HCT15 cells at 10 uM incubated for 48 hrs by sulforhodamine B assay; summary of the method: as §1
[16] = tested on: HT-29; experiment: Antiproliferative activity against human HT-29 cells at 10 uM incubated for 48 hrs by sulforhodamine B assay; summary of the method: as §1
[17] = tested on: KM12; experiment: Antiproliferative activity against human KM12 cells at 10 uM incubated for 48 hrs by sulforhodamine B assay; summary of the method: as §1
[18] = tested on: SF-268; experiment: Antiproliferative activity against human SF268 cells at 10 uM incubated for 48 hrs by sulforhodamine B assay; summary of the method: as §1
[19] = tested on: SF-295; experiment: Antiproliferative activity against human SF295 cells at 10 uM incubated for 48 hrs by sulforhodamine B assay; summary of the method: as §1
[20] = tested on: SF-539; experiment: Antiproliferative activity against human SF539 cells at 10 uM incubated for 48 hrs by sulforhodamine B assay; summary of the method: as §1
[21] = tested on: SNB-19; experiment: Antiproliferative activity against human SNB19 cells at 10 uM incubated for 48 hrs by sulforhodamine B assay; summary of the method: as §1
[22] = tested on: SNB-75; experiment: Antiproliferative activity against human SNB75 cells at 10 uM incubated for 48 hrs by sulforhodamine B assay; summary of the method: as §2
[23] = tested on: LOX IMVI; experiment: Antiproliferative activity against human LOXIMVI cells at 10 uM incubated for 48 hrs by sulforhodamine B assay; summary of the method: as §1
[24] = tested on: Malme-3M; experiment: Antiproliferative activity against human MALME-3M cells at 10 uM incubated for 48 hrs by sulforhodamine B assay; summary of the method: as §1
[25] = tested on: M14; experiment: Antiproliferative activity against human M14 cells at 10 uM incubated for 48 hrs by sulforhodamine B assay; summary of the method: as §1
[26] = tested on: MDA-MB-435; experiment: Antiproliferative activity against human MDA-MB-435 cells at 10 uM incubated for 48 hrs by sulforhodamine B assay; summary of the method: as §1
[27] = tested on: SK-MEL-28; experiment: Antiproliferative activity against human SK-MEL-28 cells at 10 uM incubated for 48 hrs by sulforhodamine B assay; summary of the method: as §1
[28] = tested on: SK-MEL-5; experiment: Antiproliferative activity against human SK-MEL-5 cells at 10 uM incubated for 48 hrs by sulforhodamine B assay; summary of the method: as §1
[29] = tested on: UACC-257; experiment: Antiproliferative activity against human UACC257 cells at 10 uM incubated for 48 hrs by sulforhodamine B assay; summary of the method: as §2
[30] = tested on: UACC-62; experiment: Antiproliferative activity against human UACC62 cells at 10 uM incubated for 48 hrs by sulforhodamine B assay; summary of the method: as §2
[31] = tested on: IGROV-1; experiment: Antiproliferative activity against human IGROV1 cells at 10 uM incubated for 48 hrs by sulforhodamine B assay; summary of the method: as §1
[32] = tested on: OVCAR-3; experiment: Antiproliferative activity against human OVCAR3 cells at 10 uM incubated for 48 hrs by sulforhodamine B assay; summary of the method: as §1
[33] = tested on: OVCAR-8; experiment: Antiproliferative activity against human OVCAR8 cells at 10 uM incubated for 48 hrs by sulforhodamine B assay; summary of the method: as §1
[34] = tested on: SK-OV-3; experiment: Antiproliferative activity against human SKOV3 cells at 10 uM incubated for 48 hrs by sulforhodamine B assay; summary of the method: as §1
[35] = tested on: A498; experiment: Antiproliferative activity against human A498 cells at 10 uM incubated for 48 hrs by sulforhodamine B assay; summary of the method: as §1
[36] = tested on: CAKI-1; experiment: Antiproliferative activity against human Caki1 cells at 10 uM incubated for 48 hrs by sulforhodamine B assay; summary of the method: as §1
[37] = tested on: RXF 393; experiment: Antiproliferative activity against human RXF393 cells at 10 uM incubated for 48 hrs by sulforhodamine B assay; summary of the method: as §1
[38] = tested on: UO-31; experiment: Antiproliferative activity against human UO31 cells at 10 uM incubated for 48 hrs by sulforhodamine B assay; summary of the method: as §2
[39] = tested on: PC-3; experiment: Antiproliferative activity against human PC3 cells at 10 uM incubated for 48 hrs by sulforhodamine B assay; summary of the method: as §1
[40] = tested on: DU-145; experiment: Antiproliferative activity against human DU145 cells at 10 uM incubated for 48 hrs by sulforhodamine B assay; summary of the method: as §1
[41] = tested on: Hs-578T; experiment: Antiproliferative activity against human Hs 578T cells at 10 uM incubated for 48 hrs by sulforhodamine B assay; summary of the method: as §1
[42] = tested on: BT-549; experiment: Antiproliferative activity against human BT549 cells at 10 uM incubated for 48 hrs by sulforhodamine B assay; summary of the method: as §1
[43] = tested on: T47D; experiment: Antiproliferative activity against human T47D cells at 10 uM incubated for 48 hrs by sulforhodamine B assay; summary of the method: as §2
[44] = tested on: MDA-MB-468; experiment: Antiproliferative activity against human MDA-MB-468 cells at 10 uM incubated for 48 hrs by sulforhodamine B assay; summary of the method: as §1

Measured: Activity

O=C(/C=C/c1ccccc1)O[C@H](c1ccccc1)[C@@H]1O[C@@H]2CC(=O)O[C@@H]2[C@H]1O
active: all assays above
